# Measurements published in ChEMBL document CHEMBL1146568, “Xanthones and benzophenones from the stems of Garcinia multiflora” (J Nat Prod, 2003).
# Experiments:
# [1] = test system: Radical scavenging activity; assay: Antioxidant activity assessed as DPPH radical scavenging activity; type: functional
# In short: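 Test sample in EtOH mixed with a 0.1 mM DPPH solution in EtOH (concentration before mixing). Absorbance read at 517 nm after 20 min. Scavenging taken as the drop in DPPH absorbance, expressed as a percentage of a DPPH control without sample. Catechin served as the positive control.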
# [2] = Toxicity against brine shrimp; type: organism-based; settings: artemia, in vivo; read-out: LD50 (the source's name)
smiles,measurement,setting,value
O=C(c1cccc(O)c1)c1c(O)cc(O)cc1O,IC50,[1],66.3 µM
same,LC50,[2],> 100 µM
COc1cc(O)cc(O)c1C(=O)c1ccc(O)c(O)c1,IC50,[1],7.8 µM
same,LC50,[2],> 100 µM
COc1ccc2cc3[n+](cc2c1OC)CCc1cc2c(cc1-3)OCO2 [BERBERINE CHLORIDE],LC50,[2],67 µM
Oc1cc(O)c2c(c1)OC(c1ccc(O)c(O)c1)C(O)C2 (configuration not stated) [CATECHIN],IC50,[1],2.53 µM
CC(C)=CCC/C(C)=C/CC1(CC=C(C)C)C(=O)C(O)=Cc2oc3cc(O)cc(O)c3c(=O)c21 (configuration not stated) [GARCINIANONE A],IC50,[1],107 µM
same,LC50,[2],7.7 µM
CC(C)=CCC/C(C)=C\CC1(CC=C(C)C)C(=O)C(O)=Cc2oc3cc(O)cc(O)c3c(=O)c21 (configuration not stated) [GARCINIANONE B],IC50,[1],145 µM
same,LC50,[2],25.8 µM
O=C(c1ccc(O)c(O)c1)c1c(O)cc(O)cc1O [MACLURIN],IC50,[1],5.3 µM
same,LC50,[2],43.1 µM
